Source: ChEMBL document CHEMBL1153955, “Indolylarylsulfones bearing natural and unnatural amino acids. Discovery of potent inhibitors of HIV-1 non-nucleoside wild type and resistant mutant strains reverse transcriptase and coxsackie B4 virus” (J Med Chem, 2009)

How the values were obtained:
[1] = Cytotoxicity against MDCK cells by MTS assay; assay type: cell-based, Canis lupus familiaris; settings: dog
Sindbis virus = test: Antiviral activity against Sindbis virus in african green monkey Vero cells assessed as protection against virus-induced cytopathicity; assay type: functional, organism-based
Outline: (§1)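 Confluent cell monolayers inoculated with 100 CCID₅₀ virus. After 1-2 h adsorption, residual virus removed and cultures incubated with varying compound concentrations. Cytopathicity scored once it reached completion in untreated infected controls. EC₅₀ = dose reducing virus-induced cytopathogenicity by 50%.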

[2] = Cytotoxicity against human HeLa cells assessed as drug level causing microscopically detectable alteration of normal cell morphology after 3 days; assay type: cell-based
Outline: (§2)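 Serial compound dilutions added to confluent HeLa or Vero monolayers. MCC = minimum concentration causing microscopically detectable alteration of cell morphology after 3 days of incubation.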

[3] = Cytotoxicity against MDCK cells assessed as drug level causing microscopically detectable alteration of normal cell morphology; assay type: cell-based, Canis lupus familiaris; settings: dog
Influenza B virus [4] = test: Antiviral activity against influenza B virus in MDCK cells assessed as reduction of virus-induced cytopathicity by visual cytopathic effect scoring method; assay type: functional, organism-based
Influenza A virus [5] = test: Antiviral activity against influenza H1N1 virus in MDCK cells assessed as reduction of virus-induced cytopathicity by MTS method; assay type: functional, organism-based; settings: Influenza A virus, H1N1, MDCK
[6] = test system: Vesicular stomatitis virus; test: Antiviral activity against VSV in human HEL cells assessed as protection against virus-induced cytopathicity; assay type: functional, organism-based
Punta Toro virus = test: Antiviral activity against Punta Toro virus in african green monkey Vero cells assessed as protection against virus-induced cytopathicity; assay type: functional, organism-based; outline: as §1
Feline coronavirus = test: Antiviral activity against Feline coronavirus in feline […] cells assessed as inhibition of virus-induced cytopathicity; assay type: functional, organism-based; settings: Alphacoronavirus 1
[7] = test system: Human immunodeficiency virus 1; test: Antiviral activity against HIV1 3B in human CEM cells assessed as protection against virus-induced cytopathicity after 4 days; assay type: functional, organism-based; settings: Human immunodeficiency virus 1, 3B, CCRF-CEM, 96 h
Outline: (§3)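 CEM cells (~3 × 10⁵ cells/mL) infected with ~100 CCID₅₀ per mL of HIV-1 (IIIB) or HIV-2 (ROD), then seeded into wells containing compound dilutions. After 4 days at 37 °C, syncytium (giant cell) formation was examined microscopically. EC₅₀ = concentration protecting CEM cells from HIV cytopathicity by 50%.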

[8] = biological target: Human immunodeficiency virus type 1 reverse transcriptase (Human immunodeficiency virus 1, UniProt Q72547); test: Inhibition of HIV1 reverse transcriptase p66/p51; settings: read-out: IC50
Vaccinia virus = test: Antiviral activity against Vaccinia virus Lederle in human HEL cells assessed as protection against virus-induced cytopathicity; assay type: functional, organism-based; settings: Orthopoxvirus vaccinia
[9] = Cytotoxicity against feline CRFK cells by MTS assay; assay type: cell-based, Felis catus; settings: cat
Coxsackievirus B4 [10] = test: Antiviral activity against Coxsackievirus B4 in african green monkey Vero cells assessed as protection against virus-induced cytopathicity; assay type: functional, organism-based; settings: Enterovirus B; outline: as §1
Human alphaherpesvirus 2 = test: Antiviral activity against HSV2 G in human HEL cells assessed as protection against virus-induced cytopathicity; assay type: functional, organism-based; settings: Human alphaherpesvirus 2, strain G; outline: as §1
L1210 = test: Antiproliferative activity against mouse L1210 cells after 2 days; assay type: cell-based; settings: L1210, 48 h
Outline: (§4)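 Cells seeded at 5 × 10⁴ to 7.5 × 10⁴ cells/200 µL with or without serial compound dilutions; incubated at 37 °C for 2 days (L1210) or 3 days (Molt4/C8, CEM). Cell numbers counted with a Coulter counter. CC₅₀ = concentration reducing proliferation by 50% versus untreated controls, read from plots of cell number (% of control) against concentration. Means of at least two independent experiments.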

[11] = test system: Human immunodeficiency virus 2; test: Antiviral activity against HIV2 ROD in human CEM cells assessed as protection against virus-induced cytopathicity after 4 days; assay type: functional, organism-based; settings: Human immunodeficiency virus 2, ROD, CCRF-CEM, 96 h; outline: as §3
[12] = biological target: Human immunodeficiency virus type 1 reverse transcriptase (Human immunodeficiency virus 1, UniProt Q72547, Y181I); test: Inhibition of HIV1 reverse transcriptase p66/p51 Y181I mutant; settings: read-out: IC50
Outline: (§5)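 Substrate was 0.5 µg poly(rA)/oligo(dT) 10:1 (0.3 µM 3′-OH ends) with 10 µM [³H]dTTP, at 37 °C. Acid-precipitable radioactivity was counted on GF/C filters after TCA washes.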

[13] = test system: Respiratory syncytial virus; test: Antiviral activity against RSV Long in human HeLa cells assessed as protection against virus-induced cytopathicity; assay type: functional, organism-based; outline: as §1
[14] = biological target: Human immunodeficiency virus type 1 reverse transcriptase (Human immunodeficiency virus 1, UniProt Q72547, L100I); test: Inhibition of HIV1 reverse transcriptase p66/p51 L100I mutant; settings: read-out: IC50; outline: as §5
Influenza A virus H3N2 [15] = test: Antiviral activity against influenza H3N2 virus in MDCK cells assessed as reduction of virus-induced cytopathicity by MTS method; assay type: functional, organism-based
Human alphaherpesvirus 1 [16] = test: Antiviral activity against thymidine kinase deficient and acyclovir resistant HSV1 KOS in human HEL cells assessed as protection against virus-induced cytopathicity; assay type: functional, organism-based; settings: Human alphaherpesvirus 1, KOS
[17] = Cytotoxicity against african green monkey Vero cells assessed as drug level causing microscopically detectable alteration of normal cell morphology after 3 days; assay type: cell-based; settings: chlorocebus sabaeus; outline: as §2
[18] = Antiproliferative activity against human Molt4/C8 cells after 3 days; assay type: cell-based; settings: MOLT-4, 72 h; outline: as §4
[19] = Cytotoxicity against human HEL cells assessed as drug level causing microscopically detectable alteration of normal cell morphology after 3 days; assay type: cell-based
Coxsackievirus B4 [20] = test: Antiviral activity against Coxsackievirus B4 in human HeLa cells assessed as protection against virus-induced cytopathicity; assay type: functional, organism-based; settings: Enterovirus B; outline: as §1
[21] = test system: Vesicular stomatitis virus; test: Antiviral activity against VSV in human HeLa cells assessed as protection against virus-induced cytopathicity; assay type: functional, organism-based
[22] = biological target: Human immunodeficiency virus type 1 reverse transcriptase (Human immunodeficiency virus 1, UniProt Q72547, K103N); test: Inhibition of HIV1 reverse transcriptase p66/p51 K103N mutant; settings: read-out: IC50; outline: as §5
Human alphaherpesvirus 1 [23] = test: Antiviral activity against HSV1 KOS in human HEL cells assessed as protection against virus-induced cytopathicity; assay type: functional, organism-based; settings: Human alphaherpesvirus 1, KOS
[24] = test system: Mammalian orthoreovirus 1; test: Antiviral activity against Reovirus 1 in african green monkey Vero cells assessed as protection against virus-induced cytopathicity; assay type: functional, organism-based; settings: Mammalian orthoreovirus 1, Vero; outline: as §1
Human respirovirus 3 = test: Antiviral activity against Parainfluenza virus type 3 in african green monkey Vero cells assessed as protection against virus-induced cytopathicity; assay type: functional, organism-based; settings: Human respirovirus 3, Vero; outline: as §1
CCRF-CEM = test: Antiproliferative activity against human CEM cells after 3 days; assay type: cell-based; settings: 72 h; outline: as §4
Felid alphaherpesvirus 1 = test: Antiviral activity against Feline herpesvirus in feline […] cells assessed as inhibition of virus-induced cytopathicity; assay type: functional, organism-based
Influenza A virus [25] = test: Antiviral activity against influenza H1N1 virus in MDCK cells assessed as reduction of virus-induced cytopathicity by visual cytopathic effect scoring method; assay type: functional, organism-based
Influenza A virus H3N2 [26] = test: Antiviral activity against influenza H3N2 virus in MDCK cells assessed as reduction of virus-induced cytopathicity by visual cytopathic effect scoring method; assay type: functional, organism-based
Influenza B virus [27] = test: Antiviral activity against influenza B virus in MDCK cells assessed as reduction of virus-induced cytopathicity by MTS method; assay type: functional, organism-based

In the case of `Cc1cc(C)cc(S(=O)(=O)c2c(C(N)=O)[nH]c3ccc(Cl)c(F)c23)c1`, the CC50 [1] is reported as 40.6 µM, the EC50 (Sindbis virus) is reported as over 100 µM and the MCC at 72 h [2] is reported as over 100 µM. For the same compound, the MCC [3] was 20 µM, the EC50 (Influenza B virus [4]) was over 4 µM and the EC50 (Influenza A virus [5]) was over 4 µM. The EC50 [6] was over 20 µM, the EC50 (Punta Toro virus) was over 100 µM and the EC50 (Feline coronavirus) was over 100 µM. The EC50 [7] was 0.001 µM, the IC50 [8] was 0.003 µM and the EC50 (Vaccinia virus) was over 20 µM. For the same compound, the CC50 [9] was over 100 µM, the EC50 (Coxsackievirus B4 [10]) was 100 µM and the EC50 (Human alphaherpesvirus 2) was over 20 µM. The IC50 (L1210) was 46 µM, the EC50 [11] was over 10 µM and the IC50 [12] was 0.029 µM. It also gave an EC50 [13] of over 100 µM, an IC50 [14] of 0.002 µM and an EC50 (Influenza A virus H3N2 [15]) of over 4 µM. It also gave an EC50 (Human alphaherpesvirus 1 [16]) of over 20 µM, an MCC at 72 h [17] of over 100 µM and an IC50 [18] of 14 µM. The MCC at 72 h [19] was over 100 µM, the EC50 (Coxsackievirus B4 [20]) was 27 µM and the EC50 [21] was over 100 µM. The IC50 [22] was 0.006 µM, the EC50 (Human alphaherpesvirus 1 [23]) was over 20 µM and the EC50 [24] was over 100 µM. It also gave an EC50 (Human respirovirus 3) of over 100 µM, an IC50 (CCRF-CEM) of over 28 µM and an EC50 (Felid alphaherpesvirus 1) of over 100 µM. For the same compound, the EC50 (Influenza A virus [25]) was over 4 µM, the EC50 (Influenza A virus H3N2 [26]) was over 4 µM and the EC50 (Influenza B virus [27]) was over 4 µM.

`Cc1cc(C)cc(S(=O)(=O)c2c(C(=O)NC(C)CS(N)(=O)=O)[nH]c3ccc(Cl)c(F)c23)c1` (configuration not stated) gave a CC50 [1] of 7.3 µM, an EC50 (Sindbis virus) of 20 µM and an MCC at 72 h [2] of 20 µM. It also gave an MCC [3] of 20 µM, an EC50 (Influenza B virus [4]) of over 4 µM and an EC50 (Influenza A virus [5]) of over 4 µM. For the same compound, the EC50 [6] was over 4 µM, the EC50 (Punta Toro virus) was over 20 µM and the EC50 (Feline coronavirus) was over 4 µM. The EC50 [7] was 0.0039 µM, the IC50 [8] was 0.036 µM and the EC50 (Vaccinia virus) was over 4 µM. For the same compound, the CC50 [9] was 15 µM, the EC50 (Coxsackievirus B4 [10]) was 12 µM and the EC50 (Human alphaherpesvirus 2) was over 4 µM. For the same compound, the IC50 (L1210) was 18 µM, the EC50 [11] was over 10 µM and the IC50 [12] was over 40 µM. For the same compound, the EC50 [13] was over 4 µM, the IC50 [14] was 0.267 µM and the EC50 (Influenza A virus H3N2 [15]) was over 4 µM. It also gave an EC50 (Human alphaherpesvirus 1 [16]) of over 4 µM, an MCC at 72 h [17] of 100 µM and an IC50 [18] of 12 µM. The MCC at 72 h [19] was 20 µM, the EC50 (Coxsackievirus B4 [20]) was over 4 µM and the EC50 [21] was over 4 µM. The IC50 [22] was 0.003 µM, the EC50 (Human alphaherpesvirus 1 [23]) was over 4 µM and the EC50 [24] was over 20 µM. It also gave an EC50 (Human respirovirus 3) of over 20 µM, an IC50 (CCRF-CEM) of 16 µM and an EC50 (Felid alphaherpesvirus 1) of over 4 µM. It also gave an EC50 (Influenza A virus [25]) of over 4 µM, an EC50 (Influenza A virus H3N2 [26]) of over 4 µM and an EC50 (Influenza B virus [27]) of over 4 µM.
